In ChEMBL document CHEMBL3286178, “Cell membrane mediated (-)-epicatechin effects on upstream endothelial cell signaling: evidence for a surface receptor” (Bioorg Med Chem Lett, 2014):
Values belong to the molecule of their own block, whether it stands above or below them. Activity calls are given as the source filed them. The rule behind the calls is not given here.

Columns and labels:
[1] = Binding affinity to rat brain cell membrane; format: cell membranes
[2] = molecular target: T1, Nitric oxide synthase 3 (Homo sapiens) (UniProt P29474); assay: Induction of eNOS activation in calcium free HCAEC assessed as phosphorylation at serine 615 at 100 nM after 10 mins incubation in presence of wortmannin
T1 sequence (whole entry): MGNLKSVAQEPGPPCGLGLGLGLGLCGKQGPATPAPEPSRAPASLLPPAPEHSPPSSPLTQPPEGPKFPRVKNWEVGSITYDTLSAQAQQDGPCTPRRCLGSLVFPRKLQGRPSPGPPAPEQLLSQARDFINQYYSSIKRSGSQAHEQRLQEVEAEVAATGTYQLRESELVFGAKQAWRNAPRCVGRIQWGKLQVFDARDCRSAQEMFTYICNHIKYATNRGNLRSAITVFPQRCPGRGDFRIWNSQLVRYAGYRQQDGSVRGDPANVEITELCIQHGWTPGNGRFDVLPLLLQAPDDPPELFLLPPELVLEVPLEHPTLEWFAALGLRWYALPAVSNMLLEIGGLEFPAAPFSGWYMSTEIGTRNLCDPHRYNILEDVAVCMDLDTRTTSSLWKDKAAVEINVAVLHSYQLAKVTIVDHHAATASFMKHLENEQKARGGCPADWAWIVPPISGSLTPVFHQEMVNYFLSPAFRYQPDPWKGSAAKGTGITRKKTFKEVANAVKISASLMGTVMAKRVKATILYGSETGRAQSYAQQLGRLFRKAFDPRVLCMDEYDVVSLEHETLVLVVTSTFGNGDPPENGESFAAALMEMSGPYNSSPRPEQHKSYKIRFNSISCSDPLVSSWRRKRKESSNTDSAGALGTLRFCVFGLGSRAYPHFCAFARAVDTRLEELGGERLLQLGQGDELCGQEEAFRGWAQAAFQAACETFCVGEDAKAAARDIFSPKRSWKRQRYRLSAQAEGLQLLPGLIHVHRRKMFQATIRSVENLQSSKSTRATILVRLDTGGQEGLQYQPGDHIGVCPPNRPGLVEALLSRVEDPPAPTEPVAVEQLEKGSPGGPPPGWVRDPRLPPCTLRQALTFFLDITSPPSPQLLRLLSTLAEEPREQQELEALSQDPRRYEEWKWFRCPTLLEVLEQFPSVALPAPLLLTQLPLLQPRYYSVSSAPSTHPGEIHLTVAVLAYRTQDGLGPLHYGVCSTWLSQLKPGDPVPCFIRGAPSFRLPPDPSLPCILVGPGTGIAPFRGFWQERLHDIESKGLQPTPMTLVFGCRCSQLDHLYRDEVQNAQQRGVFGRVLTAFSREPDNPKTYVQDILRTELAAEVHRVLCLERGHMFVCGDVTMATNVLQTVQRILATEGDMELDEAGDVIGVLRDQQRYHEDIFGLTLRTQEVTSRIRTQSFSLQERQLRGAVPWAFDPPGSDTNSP
How it was run: (§1)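 Ca2+-free human coronary artery endothelial cells treated 10 min with 100 nM free or dextran-conjugated compound (conjugate dose expressed as equivalent bound compound); phospho-PI3K, phospho-PDK1, phospho-AKT, phospho-eNOS (Ser1177, Ser615) and PIP3 assessed, with or without PI3K inhibitor wortmannin; Western blots representative of three independent experiments.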

[3] = species: Homo sapiens; assay: Induction of PI3K in calcium free HCAEC assessed as Akt phosphorylation at 100 nM after 10 mins incubation by Western blot analysis in presence of wortmannin; how it was run: as §1
[4] = species: Homo sapiens; assay: Induction of PIP3 level in calcium free HCAEC at 100 nM after 10 mins incubation by Western blot analysis in presence of wortmannin; format: functional; how it was run: as §1
[5] = species: Homo sapiens; assay: Induction of PI3K in calcium free HCAEC assessed as PDK1 phosphorylation at 100 nM after 10 mins incubation by Western blot analysis; how it was run: as §1
[6] = species: Homo sapiens; assay: Induction of PIP3 level in calcium free HCAEC at 100 nM after 10 mins incubation by Western blot analysis; format: functional; how it was run: as §1
[7] = molecular target: T1, Nitric oxide synthase 3 (Homo sapiens); assay: Induction of eNOS activation in calcium free HCAEC assessed as phosphorylation at serine 615 at 100 nM after 10 mins incubation; how it was run: as §1
[8] = species: Homo sapiens; assay: Induction of PI3K in calcium free HCAEC assessed as PDK1 phosphorylation at 100 nM after 10 mins incubation by Western blot analysis in presence of wortmannin; how it was run: as §1
[9] = molecular target: T1, Nitric oxide synthase 3 (Homo sapiens); assay: Induction of eNOS activation in calcium free HCAEC assessed as phosphorylation at serine 1177 at 100 nM after 10 mins incubation in presence of wortmannin; how it was run: as §1
[10] = species: Homo sapiens; assay: Induction of PI3K phosphorylation in calcium free HCAEC at 100 nM after 10 mins incubation by Western blot analysis in presence of wortmannin; how it was run: as §1
[11] = species: Homo sapiens; assay: Induction of PI3K in calcium free HCAEC assessed as Akt phosphorylation at 100 nM after 10 mins incubation by Western blot analysis; how it was run: as §1
[12] = species: Homo sapiens; assay: Effect on eNOS phosphorylation at Thr 495 in calcium free HCAEC at 100 nM after 10 mins incubation; format: functional
[13] = molecular target: T1, Nitric oxide synthase 3 (Homo sapiens); assay: Induction of eNOS activation in calcium free HCAEC assessed as phosphorylation at serine 1177 at 100 nM after 10 mins incubation; how it was run: as §1
[14] = species: Homo sapiens; assay: Induction of PI3K phosphorylation in calcium free HCAEC at 100 nM after 10 mins incubation by Western blot analysis; how it was run: as §1
[15] = tested on: brain; assay: Binding affinity to rat brain cell membrane at 10 uM

Compound: Oc1ccc(/C=C/c2cc(O)cc(O)c2)cc1 [RESVERATROL]
- Ki [1]: 102 nM

- Activity [2]: inactive
- Activity [3]: inactive
- Activity [5]: Active
- Activity [7]: Active
- Activity [8]: inactive
- Activity [9]: inactive
- Activity [10]: inactive
- Activity [11]: Active
- Activity [13]: Active
- Activity [14]: Active
Compound: Oc1cc(O)c2c(c1)O[C@H](c1ccc(O)c(O)c1)[C@H](O)C2
- Activity [4]: inactive
- Activity [6]: Active
- Activity [12]: inactive
- Activity [15]: inactive

Compound: O=C(O[C@@H]1Cc2c(O)cc(O)cc2O[C@@H]1c1ccc(O)c(O)c1)c1cc(O)c(O)c(O)c1 [EPICATECHIN GALLATE]
- Ki [1]: 25 nM

Compound: O=C(O[C@@H]1Cc2c(O)cc(O)cc2O[C@@H]1c1cc(O)c(O)c(O)c1)c1cc(O)c(O)c(O)c1 [EPIGALOCATECHIN GALLATE]
- Ki [1]: 25 nM
